Source: ChEMBL document CHEMBL1777798, “Novel fungicidal benzylsulfanyl-phenylguanidines” (Bioorg Med Chem Lett, 2011)
≈ marks a conversion by molar mass, not a printed value.

Assays:
Candida albicans [1] = assay: Fungicidal activity against Candida albicans SC5314 assessed as concentration required to less than 0.1% survival of organism after 2 hrs; assay type: functional; conditions: SC5314, 2 h
Outline: (§1)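 C. albicans SC5314 or C. glabrata BG2 exposed to compounds. Cells then washed and plated on YPD (1% yeast extract, 2% peptone, 2% glucose) for CFU counts. MFC = minimal concentration leaving <0.1% survival relative to DMSO control.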

Nakaseomyces glabratus = assay: Fungal activity against Candida glabrata BG2 assessed as concentration required to less than 0.1% survival of organism after 2 hrs; assay type: functional; conditions: BG2, 2 h; outline: as §1
[2] = Antimicrobial activity against mixed Candida albicans SC5314/Staphylococcus epidermidis assessed as biofilm eradication after 24 hrs; assay type: functional
Outline: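 Mixed biofilm of C. albicans SC5314 and S. epidermidis (50/50). Overnight cultures suspended in 1/20 TSB at OD590 0.5 and mixed. 24 h adhesion, planktonic cells removed, then 48 h growth in fresh 1/20 TSB. Mature biofilms exposed 24 h to compound in PBS. Biomass read by crystal violet staining. BEC50 = concentration eradicating 50% of biofilm.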

[3] = Toxicity in glp-4delta sek-1 delta double mutant Caenorhabditis elegans model assessed as survival at 50 uM after 11 days relative to day 0; assay type: organism-based; conditions: in vivo
Outline: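 glp-4Δsek-1Δ C. elegans grown on NGM/OP50 E. coli plates to L4 and washed in M9 buffer (with cholesterol and kanamycin). 40–50 worms per well in 1 mL M9 with compound at 50 μM or DMSO (0.5%) control. Survival counted daily, relative to day 0. Mean ±SEM of duplicates; experiments run at least twice.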

Candida albicans [4] = assay: Fungicidal activity against Candida albicans SC5314-infected Caenorhabditis elegans L4 larvae model assessed as survival of worms at 60 uM after 5 days relative to day 0; assay type: functional
Outline: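 C. elegans L4 larvae fed 4 h on YPD agar lawns of C. albicans SC5314 (overnight culture spread, 16 h at 37 °C). Worms washed in M9 buffer and incubated with compound at 60 μM or DMSO control. Living worms counted daily; % survival relative to day 0. Mean ±SEM of duplicates; experiments run at least twice.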

Candida albicans [5] = assay: Fungicidal activity against Candida albicans SC5314 assessed as biofilm eradication after 24 hrs; assay type: functional

| Compound | MFC (Candida albicans [1]) [µM] | MFC (Nakaseomyces glabratus) [µM] | BBC50 [2] [µM] | survival at 264 h, 50 µM [3] [%] | survival at 60 µM (Candida albicans [4]) [%] | BBC50 (Candida albicans [5]) [µM] |
| --- | --- | --- | --- | --- | --- | --- |
| N=C(N)NC(=N)Nc1cccc(SCc2ccc(Cl)cc2)c1 | 50 (≈ 16.7 µg/mL) | 50 (≈ 16.7 µg/mL) |  |  |  |  |
| Cl.N=C(N)NC(=N)Nc1cccc(SCc2cc(Br)cc(Br)c2)c1 | 5 | 10 | 55 | 5 | 15.4 |  |
| N=C(N)NC(=N)Nc1ccc(SCc2cc(Br)cc(Br)c2)cc1 | > 100 | > 100 |  |  |  |  |
| Brc1cc(Br)cc(CSc2cccc(N=C(NC3CCCCC3)NC3CCCCC3)c2)c1 | 5 (≈ 2.9 µg/mL) | 5 (≈ 2.9 µg/mL) |  | 33 | 55.5 |  |
| Clc1ccc(CSc2ccc(N=C(NC3CCCCC3)NC3CCCCC3)cc2)cc1 | > 100 | > 100 |  |  |  |  |
| Nc1ccccc1SCc1cc(Br)cc(Br)c1 | > 100 | > 100 |  |  |  |  |
| Clc1ccc(CSc2ccccc2N=C(NC2CCCCC2)NC2CCCCC2)cc1 | > 100 | 50 (≈ 22.8 µg/mL) |  |  |  |  |
| Brc1cc(Br)cc(CSc2ccc(N=C(NC3CCCCC3)NC3CCCCC3)cc2)c1 | 5 (≈ 2.9 µg/mL) | 5 (≈ 2.9 µg/mL) |  | 51 | 49 |  |
| N=C(N)Nc1ccc(SCc2ccc(Cl)cc2)cc1 | 50 (≈ 14.6 µg/mL) | 50 (≈ 14.6 µg/mL) |  |  |  |  |
| N=C(N)Nc1cccc(SCc2cc(Br)cc(Br)c2)c1 | 50 (≈ 20.8 µg/mL) | 50 (≈ 20.8 µg/mL) |  |  |  |  |
| N=C(N)Nc1cccc(SCc2ccc(Cl)cc2)c1 | 100 (≈ 29.2 µg/mL) | 100 (≈ 29.2 µg/mL) |  |  |  |  |
| N=C(N)NC(=N)Nc1ccc(SCc2ccc(Cl)cc2)cc1 | 50 (≈ 16.7 µg/mL) | 50 (≈ 16.7 µg/mL) |  |  |  |  |
| OC(Cn1cncn1)(Cn1cncn1)c1ccc(F)cc1F [FLUCONAZOLE] | > 100 | > 100 | >240 |  |  | >240 |
| Nc1ccc(SCc2ccc(Cl)cc2)cc1 | > 100 | > 100 |  |  |  |  |
| N=C(N)Nc1ccccc1SCc1cc(Br)cc(Br)c1 | 50 (≈ 20.8 µg/mL) | 50 (≈ 20.8 µg/mL) |  |  |  |  |
| Nc1ccc(SCc2cc(Br)cc(Br)c2)cc1 | > 100 | > 100 |  |  |  |  |
| Clc1ccc(CSc2cccc(N=C(NC3CCCCC3)NC3CCCCC3)c2)cc1 | 5 (≈ 2.28 µg/mL) | 5 (≈ 2.28 µg/mL) |  | 19 | 18.5 |  |
| Nc1ccccc1SCc1ccc(Cl)cc1 | > 100 | > 100 |  |  |  |  |
| Brc1cc(Br)cc(CSc2ccccc2N=C(NC2CCCCC2)NC2CCCCC2)c1 | 5 (≈ 2.9 µg/mL) | 50 (≈ 29 µg/mL) |  |  |  |  |
| N=C(N)Nc1ccccc1SCc1ccc(Cl)cc1 | > 100 | > 100 |  |  |  |  |
| N=C(N)Nc1ccc(SCc2cc(Br)cc(Br)c2)cc1 | 50 (≈ 20.8 µg/mL) | 50 (≈ 20.8 µg/mL) |  |  |  |  |
